Reference: ChEMBL document CHEMBL1126916, “Cyclic GMP phosphodiesterase inhibitors. 1. The discovery of a novel potent inhibitor, 4-((3,4-(methylenedioxy)benzyl)amino)-6,7,8-trimethoxyquinazoline” (J Med Chem, 1993)

Tests used:
Sus scrofa = organism: Sus scrofa; assay: Relaxant effect on PGF2-alpha precontracted pig coronary arteries; type: functional
In short: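 Porcine coronary arterial strips were equilibrated at 1 g resting tension. Intact endothelium was confirmed by 7 × 10^-9 M bradykinin relaxing strips precontracted with 50 mM KCl (final concentrations). Strips were then contracted with PGF2α, final 10^-6 M, and cumulative concentration–relaxation curves were built after a plateau. Relaxation was expressed as % of the PGF2α contraction. EC50 came from the log curve, mean ± SEM, n experiments.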

Phosphodiesterase 4A [1] = molecular target: T1, Phosphodiesterase 4A (Sus scrofa, UniProt O77823); assay: Inhibition of cAMP specific phosphodiesterase from porcine coronary arteries; conditions: in the assay text read “porcine aorta” for “porcine coronary arteries”
T1 sequence (O77823 whole entry): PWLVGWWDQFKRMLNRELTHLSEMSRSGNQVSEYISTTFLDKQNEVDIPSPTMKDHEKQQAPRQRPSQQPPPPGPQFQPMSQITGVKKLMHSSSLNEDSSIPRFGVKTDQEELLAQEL
In short: (§1)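 Isozymes were separated from porcine aorta: type II (cGMP-stimulated), type III, and type IV (cAMP-specific). Each used [3H]cAMP at 1 μM as substrate. Compounds were tested in DMSO diluted in assay buffer over 10^-8 to 10^-4 M, with final DMSO below 0.4% (v/v). IC50 came from log concentration–inhibition curves (at least three points), as means ± SEM from at least three experiments.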

Phosphodiesterase 4A [2] = molecular target: T1, Phosphodiesterase 4A; assay: Inhibition of cAMP specific phosphodiesterase from porcine aorta
Phosphodiesterase 3A = molecular target: T2, Phosphodiesterase 3A (Sus scrofa, UniProt Q9XSW7); assay: Inhibition of cGMP-inhibited phosphodiesterase from porcine coronary arteries; in short: as §1
T2 sequence (Q9XSW7 whole entry): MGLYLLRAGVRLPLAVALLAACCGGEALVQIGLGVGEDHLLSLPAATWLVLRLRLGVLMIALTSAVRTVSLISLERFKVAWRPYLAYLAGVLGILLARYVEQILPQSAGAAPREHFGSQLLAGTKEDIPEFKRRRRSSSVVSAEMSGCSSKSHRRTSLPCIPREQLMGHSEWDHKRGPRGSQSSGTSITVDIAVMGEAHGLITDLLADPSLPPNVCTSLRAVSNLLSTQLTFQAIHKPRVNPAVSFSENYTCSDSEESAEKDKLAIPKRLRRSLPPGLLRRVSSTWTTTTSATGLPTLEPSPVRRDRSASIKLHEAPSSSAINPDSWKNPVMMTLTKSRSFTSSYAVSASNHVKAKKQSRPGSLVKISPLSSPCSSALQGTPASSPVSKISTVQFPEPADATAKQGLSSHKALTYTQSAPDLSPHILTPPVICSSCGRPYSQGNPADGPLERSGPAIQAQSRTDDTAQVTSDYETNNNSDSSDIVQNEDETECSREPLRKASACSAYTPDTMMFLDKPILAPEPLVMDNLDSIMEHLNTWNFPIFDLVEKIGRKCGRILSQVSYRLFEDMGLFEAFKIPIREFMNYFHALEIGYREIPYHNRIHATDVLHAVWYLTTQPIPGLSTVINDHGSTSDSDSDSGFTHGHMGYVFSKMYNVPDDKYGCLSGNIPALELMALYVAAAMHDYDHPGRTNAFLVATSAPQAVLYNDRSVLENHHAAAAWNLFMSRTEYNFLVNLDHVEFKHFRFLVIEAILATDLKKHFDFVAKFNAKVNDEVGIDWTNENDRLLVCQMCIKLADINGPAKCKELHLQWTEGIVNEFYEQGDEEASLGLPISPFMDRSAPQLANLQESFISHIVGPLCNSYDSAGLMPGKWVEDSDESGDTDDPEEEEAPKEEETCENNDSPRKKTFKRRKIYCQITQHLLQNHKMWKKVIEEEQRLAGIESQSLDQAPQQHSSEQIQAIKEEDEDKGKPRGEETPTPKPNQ

Phosphodiesterase 4A [3] = molecular target: T1, Phosphodiesterase 4A; assay: Inhibition of cAMP specific phosphodiesterase from porcine aorta
In short: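 PDE isozymes (types I–V) separated from porcine aorta. Substrate was [3H]cGMP for types I and V and [3H]cAMP for types II, III and IV, each at 1 μM. Test agents were dissolved in DMSO and diluted in assay buffer over 10^-8 to 10^-4 M, with final DMSO below 0.4% (v/v). IC50 was taken from the log concentration–inhibition curve (at least three points), mean ± SEM of at least three experiments.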

[4] = in the assay text read “porcine aorta” for “porcine coronary arteries”

Compound	EC50 (Sus scrofa) [µM]	IC50 (Phosphodiesterase 4A [1]) [µM]	IC50 (Phosphodiesterase 3A; [4]) [µM]	IC50 (Phosphodiesterase 4A [2]) [µM]	other results
Clc1cccc(Nc2nnc(-c3ccccc3)c3ccccc23)c1	–	–	–	37.2	–
OCCN(CCO)c1nc(N2CCCCC2)c2nc(N(CCO)CCO)nc(N3CCCCC3)c2n1 [DIPYRIDAMOLE]	–	6.4	> 100	–	–
COc1ccc(Cc2nccc3cc(OC)c(OC)cc23)cc1OC [PAPAVERINE]	–	–	–	1.7	IC50 (Phosphodiesterase 3A): 0.62 µM

The next lines start with results.

EC50 (Sus scrofa) [µM]	IC50 (Phosphodiesterase 4A [1]) [µM]	IC50 (Phosphodiesterase 3A; [4]) [µM]	Compound	IC50 (Phosphodiesterase 4A [2]) [µM]	other results
1.96	> 100	–	COc1cc2c(NCc3ccc4c(c3)OCO4)ncnc2c(OC)c1OC	–	–
4.75	–	> 100	CCCOc1ccccc1-c1nc2nn[nH]c2c(=O)[nH]1 [ZAPRINAST]	–	IC50 (Phosphodiesterase 4A [3]): 79.6 µM
